The subject of data set [1] is Mus musculus. Description: Antiinflammatory activity in BALB/c mouse ear assessed as inhibition of croton oil-induced ear swelling up to 333 mg/kg administered topically on ear measured at 6 hrs relative to control. Type of data set: functional, organism-based. The method, boiled down: (§1)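 Male BALB/c mice, 3 per group, dosed at 33–333 mg/Kg. Ears were checked at 6 h for heat, redness and swelling against a croton oil-induced control (2 μg/ear in acetone).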

For data set [2], the system named is Mus musculus. Description: Antiinflammatory activity in BALB/c mouse ear assessed as inhibition of croton oil-induced ear redness up to 333 mg/kg administered topically on ear measured at 6 hrs relative to control. The data set is classed as functional, organism-based. The method, boiled down: as §1
The subject of data set [3] is Mus musculus. Description: Antiinflammatory activity in BALB/c mouse ear assessed as inhibition of croton oil-induced heat in ear up to 333 mg/kg administered topically on ear measured at 6 hrs relative to control. The data set is classed as functional, organism-based. Summed up: as §1
Data set [4] deals with Mus musculus. Description: Antiinflammatory activity in BALB/c mouse assessed as inhibition of croton oil-induced ear edema at 166 mg/kg administered topically on ear measured at 6 hrs. The data set is classed as functional. The settings on record: topical. The method, boiled down:
(§2)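 Male BALB/c mice (25-35 g, mean 30 g), 3 per group. Ear edema induced with croton oil 2 μg/ear in acetone. Compounds were dosed at 33, 100, 166 and 333 mg/Kg, with indomethacin 33 mg/Kg as positive control. At 6 h a 6 mm ear punch was weighed and compared with untreated ears (edema index). Inhibition % = 100 × (1 − Vt/Vc) versus the control group.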

Data set [5] is described as follows: Cytotoxicity against African green monkey Vero cells assessed as cell viability at 62.5 ug/ml by MTT assay. The data set is classed as cell-based. The settings on record: chlorocebus sabaeus, read-out: Activity. The method, boiled down: (§3)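 Vero cells were seeded at 2×10^6 cells mL⁻¹ in E-MEM with 10% FBS and antibiotics, then left to attach for 24 h and 48 h before treatment. Dilutions were 62.5–1000 µg/mL in E-MEM. After a PBS wash, cells got MTT 1 mg/mL for 4 h at 37 °C in the dark. Formazan was dissolved in DMSO and read at 540 nm. Viability % = AT/AC × 100. Three independent experiments.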
For orientation: Tetrazolium dyes change colour on reduction, which living cells bring about.

Data set [6] is described as follows: Cytotoxicity against African green monkey Vero cells assessed as cell viability at 125 ug/ml by MTT assay. The note with it: chlorocebus sabaeus, read-out: Activity. The data set is classed as cell-based. Summed up: as §3
Data set [7] can be described thus: Cytotoxicity against African green monkey Vero cells assessed as cell viability at 250 ug/ml by MTT assay. The settings on record: chlorocebus sabaeus, read-out: Activity. The data set is classed as cell-based. Summed up:
as §3

Data set [8] can be described thus: Cytotoxicity against African green monkey Vero cells assessed as cell viability at 500 ug/ml by MTT assay. The settings on record: chlorocebus sabaeus, read-out: Activity. Type of data set: cell-based. Summed up:
as §3

A short description of data set [9]: Cytotoxicity against African green monkey Vero cells assessed as cell viability at 1000 ug/ml by MTT assay. Type of data set: cell-based. The note with it: chlorocebus sabaeus, read-out: Activity. The method, boiled down:
as §3

Data set [10] relates to Mus musculus. The data set is described as follows: Antiinflammatory activity in BALB/c mouse assessed as inhibition of croton oil-induced ear edema at 33 mg/kg administered topically on ear measured at 6 hrs. Type of data set: functional. The note with it: topical. Summed up: as §2

Calls of active or inactive are those of the source. The calls are words filed in the database; no cut-off is given here.

As a reminder, the inhibition in vivo is how much of the control response was suppressed. `O=C1CSC(c2ccccc2[N+](=O)[O-])N1CCN1CCOCC1` (centres undefined): the inhibition result with Mus musculus [1], with Mus musculus [2] and with Mus musculus [3] was “Active” throughout. Further, the inhibition in vivo at 166 mg/kg with Mus musculus [4] was 50%. For the same compound, the viability at 62.5 ug/ml in data set [5] came out at 98%. Moreover, in data set [6], the viability at 125 ug/ml worked out at 98%. In addition, the viability at 250 ug/ml in data set [7] was determined as 98%. The viability at 500 ug/ml in data set [8] amounted to 91%. Moreover, the viability at 1000 ug/ml in data set [9] was determined as 83%.
In the case of `Cc1ccc(C2SCC(=O)N2CCN2CCOCC2)cc1` (centres undefined), the inhibition entry in the data set on Mus musculus [1], in the data set on Mus musculus [2] and in the data set on Mus musculus [3] was “Active” in each case. For the same compound, the inhibition in vivo at 166 mg/kg in the data set on Mus musculus [4] was 42%. Also, the viability at 62.5 ug/ml in [5] worked out at 87%. Moreover, the viability at 125 ug/ml in [6] was determined as 87%. Moreover, the viability at 250 ug/ml in data set [7] worked out at 80%. The viability at 500 ug/ml in data set [8] was 76%. Moreover, the viability at 1000 ug/ml in [9] came to 73%.
As to `O=C1CSC(c2cccc([N+](=O)[O-])c2)N1CCN1CCOCC1` (centres undefined), the inhibition entry with Mus musculus [1], with Mus musculus [2] and in the data set on Mus musculus [3] was “Active” throughout. Moreover, the inhibition in vivo at 166 mg/kg in the data set with Mus musculus [4] is 48%. For the same compound, the viability at 62.5 ug/ml in [5] worked out at 100%. In data set [6], the viability at 125 ug/ml came out at 100%. Further, the viability at 250 ug/ml in data set [7] came out at 100%. Moreover, in data set [8], the viability at 500 ug/ml came out at 92%. In addition, the viability at 1000 ug/ml in data set [9] came out at 92%.
Regarding `O=C1CSC(c2ccc(Cl)cc2)N1CCN1CCOCC1` (centres undefined), the inhibition entry with Mus musculus [1], in the data set on Mus musculus [2] and with Mus musculus [3] was “Active” each time. In the data set with Mus musculus [4], the inhibition in vivo at 166 mg/kg is 44%. The viability at 62.5 ug/ml in [5] was 87%. Further, the viability at 125 ug/ml in data set [6] worked out at 87%. For the same compound, in [7], the viability at 250 ug/ml came to 87%. For the same compound, the viability at 500 ug/ml in [8] is 76%. Besides, in data set [9], the viability at 1000 ug/ml is 74%.
As to `O=C1CSC(c2ccc(F)cc2)N1CCN1CCOCC1` (centres undefined), the inhibition entry in the data set with Mus musculus [1], with Mus musculus [2] and with Mus musculus [3] was “Active” in each case. Besides, the inhibition in vivo at 166 mg/kg with Mus musculus [4] was found to be 39%. Also, in [5], the viability at 62.5 ug/ml was determined as 100%. Also, the viability at 125 ug/ml in [6] was 100%. For the same compound, the viability at 250 ug/ml in [7] was found to be 100%. Further, the viability at 500 ug/ml in data set [8] was determined as 91%. Further, the viability at 1000 ug/ml in data set [9] stood at 89%.
Consider `COc1ccc(C2SCC(=O)N2CCN2CCOCC2)cc1` (centres undefined), for which the inhibition result in the data set with Mus musculus [1], in the data set on Mus musculus [2] and with Mus musculus [3] was “Active” in each case. For the same compound, the inhibition in vivo at 166 mg/kg in the data set on Mus musculus [4] worked out at 54%. Moreover, in [5], the viability at 62.5 ug/ml amounted to 100%. Besides, in data set [6], the viability at 125 ug/ml stood at 100%. Also, the viability at 250 ug/ml in data set [7] worked out at 100%. In addition, in [8], the viability at 500 ug/ml came to 90%. Further, in data set [9], the viability at 1000 ug/ml was determined as 89%.
For the compound `COc1ccc2c(c1)c(CC(=O)O)c(C)n2C(=O)c1ccc(Cl)cc1` [INDOMETHACIN], the inhibition in vivo at 33 mg/kg in the data set with Mus musculus [10] came out at 58%.
Consider `O=C1CSC(c2ccc(O)cc2)N1CCN1CCOCC1` (centres undefined), for which the inhibition result in the data set on Mus musculus [1], with Mus musculus [2] and in the data set on Mus musculus [3] was “Active” each time. In the data set on Mus musculus [4], the inhibition in vivo at 166 mg/kg is 45%. Moreover, the viability at 62.5 ug/ml in data set [5] was 83%. In [6], the viability at 125 ug/ml was 83%. Further, in [7], the viability at 250 ug/ml was found to be 83%. Also, the viability at 500 ug/ml in data set [8] was 79%. The viability at 1000 ug/ml in data set [9] is 73%.

The values above are taken from ChEMBL document CHEMBL3822395, “2-Aryl-3-(2-morpholinoethyl)thiazolidin-4-ones: Synthesis, anti-inflammatory in vivo, cytotoxicity in vitro and molecular docking studies” (Eur J Med Chem, 2016).
